Assay results published in ChEMBL document CHEMBL1909586 (Eur J Med Chem, 2011).

How the values were obtained:
[1] = molecular target: Cholinesterase (Homo sapiens, UniProt P06276); assay: Inhibition of human serum recombinant BChE after 20 mins using butyrylthiocholine iodide as a substrate by Ellman's assay
[2] = molecular target: T1, Acetylcholinesterase (Homo sapiens, UniProt P22303); assay: Inhibition of human […] recombinant AChE after 20 mins using acetylthiocholine iodide as a substrate by Ellman's assay
T1 sequence (P22303 whole entry): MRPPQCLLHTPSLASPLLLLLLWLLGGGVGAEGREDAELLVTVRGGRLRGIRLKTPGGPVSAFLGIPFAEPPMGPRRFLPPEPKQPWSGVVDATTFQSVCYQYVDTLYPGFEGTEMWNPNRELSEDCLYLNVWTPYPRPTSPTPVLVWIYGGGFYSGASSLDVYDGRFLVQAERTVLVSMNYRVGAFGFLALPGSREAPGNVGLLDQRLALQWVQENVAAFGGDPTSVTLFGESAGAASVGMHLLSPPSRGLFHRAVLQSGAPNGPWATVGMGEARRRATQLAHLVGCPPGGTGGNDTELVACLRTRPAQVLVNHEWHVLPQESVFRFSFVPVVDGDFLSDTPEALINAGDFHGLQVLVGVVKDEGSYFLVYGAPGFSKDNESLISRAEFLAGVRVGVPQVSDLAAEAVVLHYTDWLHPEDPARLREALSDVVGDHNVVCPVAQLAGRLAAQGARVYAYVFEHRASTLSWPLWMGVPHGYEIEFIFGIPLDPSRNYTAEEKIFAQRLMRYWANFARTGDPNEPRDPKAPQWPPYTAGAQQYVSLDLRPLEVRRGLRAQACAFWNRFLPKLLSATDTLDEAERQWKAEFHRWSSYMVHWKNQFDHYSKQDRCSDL

[3] = tested on: SH-SY5Y; assay: Antioxidant activity in human SH-SY5Y cells assessed as inhibition of tert-butyl hydroperoxide-induced intracellular ROS production at 10 uM after 24 hrs using DCFH-DA by fluorescence assay (reference value: 82.4 +/- 6.6 %); assay type: functional; design: scale not given: the % may be the effect or the level left
[4] = tested on: SH-SY5Y; assay: Antioxidant activity in human SH-SY5Y cells assessed as inhibition of tert-butyl hydroperoxide-induced intracellular ROS production at 1 uM after 24 hrs using DCFH-DA by fluorescence assay (reference value: 82.4 +/- 6.6 %); assay type: functional; design: scale not given: the % may be the effect or the level left
[5] = tested on: SH-SY5Y; assay: Cytotoxicity against human SH-SY5Y cells assessed as reduction in cell viability at 50 uM after 24 hrs by MTT assay; assay type: cell-based
In short: (§1)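 Cells were SH-SY5Y, grown in DMEM with 10% fetal calf serum and 2 mM glutamine, seeded at 2 × 10^5 cells/well and allowed 24 h at 37 °C/5% CO2. Compound-containing media (0.1–50 µM) were applied for 24 h. After a PBS wash, cells took up MTT (5 mg/mL in PBS) for 4 h. Formazan was dissolved in isopropanol and read at 405 nm. Viability is given as % of control cells.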

[6] = tested on: SH-SY5Y; assay: Antioxidant activity in human SH-SY5Y cells assessed as inhibition of tert-butyl hydroperoxide-induced intracellular ROS production at 5 uM after 24 hrs using DCFH-DA by fluorescence assay (reference value: 82.4 +/- 6.6 %); assay type: functional; design: scale not given: the % may be the effect or the level left
[7] = tested on: SH-SY5Y; assay: Antioxidant activity in human SH-SY5Y cells assessed as inhibition of tert-butyl hydroperoxide-induced intracellular ROS production at 50 uM after 24 hrs using DCFH-DA by fluorescence assay (reference value: 82.4 +/- 6.6 %); assay type: functional; design: scale not given: the % may be the effect or the level left
[8] = tested on: SH-SY5Y; assay: Cytotoxicity against human SH-SY5Y cells at 0.1 to 50 uM after 24 hrs by MTT assay; assay type: cell-based; in short: as §1
[9] = molecular target: T1, Acetylcholinesterase; assay: Inhibition of human AChE-induced amyloid beta (1 to 40) aggregation at 100 uM after 24 hrs by thioflavin T based fluorometric assay

Chain of Cholinesterase (P06276 whole entry): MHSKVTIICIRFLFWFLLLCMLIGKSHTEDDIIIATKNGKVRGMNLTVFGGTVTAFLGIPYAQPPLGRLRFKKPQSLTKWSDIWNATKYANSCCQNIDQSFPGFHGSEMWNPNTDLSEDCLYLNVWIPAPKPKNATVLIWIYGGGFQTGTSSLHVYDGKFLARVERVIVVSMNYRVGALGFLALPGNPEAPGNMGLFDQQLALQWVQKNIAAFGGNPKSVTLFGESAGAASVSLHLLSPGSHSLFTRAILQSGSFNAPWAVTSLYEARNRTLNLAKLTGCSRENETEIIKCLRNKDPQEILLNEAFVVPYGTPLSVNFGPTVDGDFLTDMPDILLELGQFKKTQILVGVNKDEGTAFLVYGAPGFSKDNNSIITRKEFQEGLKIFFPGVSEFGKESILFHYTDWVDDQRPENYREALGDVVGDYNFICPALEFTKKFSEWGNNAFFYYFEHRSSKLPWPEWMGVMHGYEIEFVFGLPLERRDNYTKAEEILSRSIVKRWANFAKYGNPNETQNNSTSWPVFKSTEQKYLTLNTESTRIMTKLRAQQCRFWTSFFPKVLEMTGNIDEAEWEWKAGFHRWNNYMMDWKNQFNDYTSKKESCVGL

SMILES | IC50 [1] | IC50 [2] | Activity [3] | Activity [4] | Activity [5] | Activity [6] | Activity [7] | Activity [8] | inhibition [9]
O=C(CCCC[C@H]1CCSS1)NCCCNc1c2c(nc3cc(Cl)ccc13)CCCC2 | 12.1 nM | 0.471 nM |  |  |  |  |  |  | 
O=C(CCCC[C@@H]1CCSS1)NCCCNc1c2c(nc3cc(Cl)ccc13)CCCC2 | 12.6 nM |  |  |  |  |  |  |  | 
O=C(CCCCc1cccs1)NCCCNc1c2c(nc3cc(Cl)ccc13)CCCC2 |  |  | 80.2% | 81% | 80% | 79.8% |  |  | 
COc1cccc(C(C)N(C)CCCNC(=O)CCCCC2CCSS2)c1 (mixture of isomers) |  |  | 68.8% | 82.5% |  | 80% | 46.4% | Non-toxic | 
CC(c1cccc(OCCCNC(=O)CCCCC2CCSS2)c1)N(C)C (mixture of isomers) |  |  | 48% | 80.3% |  | 76.8% | 34.4% | Non-toxic | 
COc1cc2nc(Cl)nc(NCCCNC(=O)CCCCC3CCSS3)c2cc1OC (racemic) | 205000 nM |  | 63.4% | 82% | 30% | 73.5% |  |  | 
CCN(CCCCCCNC(=O)CCCCC1CCSS1)Cc1ccccc1OC (racemic) |  |  | 69.6% | 80.8% |  | 75.8% | 37.6% | Non-toxic | 16.8%
O=C(CCCCC1CCSS1)NCCCNc1c2c(nc3cc(Cl)ccc13)CCCC2 (racemic) [LIPOCRINE] |  |  | 50% | 83.2% |  | 65% | 31% |  | 61.8%
